These results are taken from ChEMBL document CHEMBL1128425, “5-Methyl-1-(3-pyridylcarbamoyl)-1,2,3,5-tetrahydropyrrolo[2,3-f]indole: a novel 5-HT2C/5-HT2B receptor antagonist with improved affinity, selectivity, and oral activity” (J Med Chem, 1995).

The target in experiment [1] is 5-hydroxytryptamine receptor 2B (Rattus norvegicus, UniProt P30994). Kind of experiment: Inhibitory potency against rat stomach fundus 5-hydroxytryptamine 2B receptor. The format is tissue-based. As to conditions: read-out: pA2 (converted). The method in brief: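 Functional antagonism in isolated rat stomach fundus, with contraction evoked by 5-HT as the agonist. Values are means ± SEM of n ≥ 3 determinations.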
Chain of 5-hydroxytryptamine receptor 2B (P30994 whole entry): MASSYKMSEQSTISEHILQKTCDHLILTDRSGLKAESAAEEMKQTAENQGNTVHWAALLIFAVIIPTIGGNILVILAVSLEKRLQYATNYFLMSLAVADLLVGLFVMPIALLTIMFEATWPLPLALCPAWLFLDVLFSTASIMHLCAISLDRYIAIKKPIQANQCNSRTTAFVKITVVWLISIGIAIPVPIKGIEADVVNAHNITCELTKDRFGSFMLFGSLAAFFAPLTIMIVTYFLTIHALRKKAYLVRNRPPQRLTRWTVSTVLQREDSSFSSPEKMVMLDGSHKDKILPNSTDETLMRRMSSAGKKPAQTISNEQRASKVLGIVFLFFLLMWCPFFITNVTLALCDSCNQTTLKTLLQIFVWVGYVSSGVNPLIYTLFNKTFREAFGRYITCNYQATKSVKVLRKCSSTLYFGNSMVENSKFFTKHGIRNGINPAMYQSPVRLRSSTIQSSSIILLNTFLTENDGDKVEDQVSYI

Experiment [2] concerns the target 5-hydroxytryptamine receptor 2A (Homo sapiens, UniProt P28223). The experiment is described as follows: Binding affinity against human 5-hydroxytryptamine 2A receptor expressed in 293 cells using [3H]ketanserin. The format is cell-based, HEK293. The method in brief:
(§1)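 Radioligand binding at cloned human receptors expressed in 293 cells: [³H]ketanserin for 5-HT2A, [³H]mesulergine for 5-HT2C. Values are means ± SEM of n ≥ 3 determinations.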

The target of experiment [3] is T1, 5-hydroxytryptamine receptor 2C (Homo sapiens, UniProt P28335).
T1 sequence (P28335 whole entry): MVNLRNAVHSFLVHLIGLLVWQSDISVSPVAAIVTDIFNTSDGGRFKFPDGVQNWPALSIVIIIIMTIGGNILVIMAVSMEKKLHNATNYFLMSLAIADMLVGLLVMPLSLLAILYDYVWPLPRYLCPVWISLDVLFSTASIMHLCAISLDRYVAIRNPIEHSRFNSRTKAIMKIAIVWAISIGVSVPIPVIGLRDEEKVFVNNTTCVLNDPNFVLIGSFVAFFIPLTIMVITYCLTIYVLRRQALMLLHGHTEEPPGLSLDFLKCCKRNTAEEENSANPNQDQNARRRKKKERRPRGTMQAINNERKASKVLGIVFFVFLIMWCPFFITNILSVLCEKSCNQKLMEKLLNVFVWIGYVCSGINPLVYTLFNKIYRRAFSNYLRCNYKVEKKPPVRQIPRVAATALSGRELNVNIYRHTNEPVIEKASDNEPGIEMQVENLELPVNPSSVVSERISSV
The experiment is described as follows: (§2) Binding affinity against human 5-hydroxytryptamine 2C receptor expressed in 293 cells using [3H]mesulergine. It counts as cell-based, HEK293. An outline of the steps:
as §1

The next experiment deals with Rattus norvegicus. Kind of experiment: In vivo potency to block hypolocomotion response to m-CPP in rat after oral administration. It counts as functional. Conditions: read-out: ID50 (the source's name).
The target of experiment [4] is T1, 5-hydroxytryptamine receptor 2C. The description is as §2. It counts as cell-based, HEK293. An outline of the steps: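 Radioligand binding to cloned human receptor in 293 cells with [3H]mesulergine; values are means ± SEM of at least 3 determinations.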
This is another data set of the same source.

The next experiment deals with Histamine H1 receptor (Cavia porcellus, UniProt P31389). Kind of experiment: Binding affinity against guinea pig H1 receptor.
Chain of Histamine H1 receptor (P31389 whole entry): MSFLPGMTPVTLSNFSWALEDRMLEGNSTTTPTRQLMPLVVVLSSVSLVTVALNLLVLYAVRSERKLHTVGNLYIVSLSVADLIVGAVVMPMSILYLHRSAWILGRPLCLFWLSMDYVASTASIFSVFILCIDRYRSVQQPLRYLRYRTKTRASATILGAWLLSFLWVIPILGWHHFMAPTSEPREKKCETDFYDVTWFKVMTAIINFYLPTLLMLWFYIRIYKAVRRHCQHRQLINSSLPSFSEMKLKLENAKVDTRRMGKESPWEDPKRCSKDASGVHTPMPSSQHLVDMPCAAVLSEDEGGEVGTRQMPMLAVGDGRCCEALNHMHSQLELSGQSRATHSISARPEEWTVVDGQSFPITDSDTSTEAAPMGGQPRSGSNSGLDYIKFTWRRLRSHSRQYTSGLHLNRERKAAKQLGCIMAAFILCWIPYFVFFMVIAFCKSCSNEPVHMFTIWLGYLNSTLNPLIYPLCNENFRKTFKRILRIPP
The target in experiment [5] is T2, 5-hydroxytryptamine receptor 1A (Rattus norvegicus, UniProt P19327).
T2 sequence (P19327 whole entry): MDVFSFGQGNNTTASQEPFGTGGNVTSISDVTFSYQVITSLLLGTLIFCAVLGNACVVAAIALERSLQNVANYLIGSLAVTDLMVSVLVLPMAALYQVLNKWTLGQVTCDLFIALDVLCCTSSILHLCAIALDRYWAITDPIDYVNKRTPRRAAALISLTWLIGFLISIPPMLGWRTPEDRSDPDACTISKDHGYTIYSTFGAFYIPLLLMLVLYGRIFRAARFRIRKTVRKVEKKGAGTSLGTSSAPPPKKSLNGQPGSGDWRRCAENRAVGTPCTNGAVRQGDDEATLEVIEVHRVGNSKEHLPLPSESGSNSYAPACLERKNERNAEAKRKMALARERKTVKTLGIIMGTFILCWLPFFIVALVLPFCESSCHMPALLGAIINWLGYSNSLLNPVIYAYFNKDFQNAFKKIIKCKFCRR
Kind of experiment: Binding affinity against rat 5-hydroxytryptamine 1A receptor.

For experiment [6], the target named is 5-hydroxytryptamine receptor 1E (Homo sapiens, UniProt P28566). Kind of experiment: Binding affinity against human 5-hydroxytryptamine 1E receptor expressed in CHO cells. It counts as cell-based. An outline of the steps:
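Displacement binding at cloned human 5-HT1E receptors expressed in CHO cells, using [³H]-5-HT as radioligand.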

Experiment [7] has as its target T3, Serotonin 3 (5-HT3) receptor (Rattus norvegicus, UniProt P35563+Q9JJ16).
T3 sequence (P35563 whole entry): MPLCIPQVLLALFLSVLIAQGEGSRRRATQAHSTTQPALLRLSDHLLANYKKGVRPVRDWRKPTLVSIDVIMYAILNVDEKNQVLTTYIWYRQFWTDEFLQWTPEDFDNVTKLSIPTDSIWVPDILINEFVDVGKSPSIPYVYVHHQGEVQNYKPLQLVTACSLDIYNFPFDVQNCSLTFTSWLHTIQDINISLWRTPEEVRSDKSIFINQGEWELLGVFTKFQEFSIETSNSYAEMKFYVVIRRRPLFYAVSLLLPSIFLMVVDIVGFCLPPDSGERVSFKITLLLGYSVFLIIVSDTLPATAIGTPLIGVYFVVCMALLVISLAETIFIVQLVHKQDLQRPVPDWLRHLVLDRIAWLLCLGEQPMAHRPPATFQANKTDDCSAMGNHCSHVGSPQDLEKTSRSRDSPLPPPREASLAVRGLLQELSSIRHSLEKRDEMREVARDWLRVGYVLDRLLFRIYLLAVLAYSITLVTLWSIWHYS
T3 sequence (Q9JJ16 whole entry): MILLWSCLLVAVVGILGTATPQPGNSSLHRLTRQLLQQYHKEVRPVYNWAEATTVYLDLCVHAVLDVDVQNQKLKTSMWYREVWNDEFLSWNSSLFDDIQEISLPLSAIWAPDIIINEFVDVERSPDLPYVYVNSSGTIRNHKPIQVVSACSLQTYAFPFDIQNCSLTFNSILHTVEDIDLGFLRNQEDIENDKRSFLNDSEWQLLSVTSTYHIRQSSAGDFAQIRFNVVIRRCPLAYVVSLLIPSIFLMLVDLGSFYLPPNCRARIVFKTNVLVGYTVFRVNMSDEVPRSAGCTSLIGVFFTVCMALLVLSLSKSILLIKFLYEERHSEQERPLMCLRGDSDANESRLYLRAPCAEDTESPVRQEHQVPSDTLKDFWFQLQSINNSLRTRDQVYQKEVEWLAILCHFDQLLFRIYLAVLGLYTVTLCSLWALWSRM
The experiment is described as follows: Binding affinity against rat 5-hydroxytryptamine 3 receptor. The format is protein-complex assay.

Experiment [8] addresses 5-hydroxytryptamine receptor 1D (Cavia porcellus, UniProt Q60484). The experiment is described as follows: Binding affinity against guinea pig 5-hydroxytryptamine 1D receptor.
In the next experiment the target is D(3) dopamine receptor (Homo sapiens, UniProt P35462). The experiment is described as follows: Binding affinity human Dopamine receptor D3 expressed in CHO cells using [125I]iodosulpiride. It counts as cell-based.
Chain of D(3) dopamine receptor (P35462 whole entry): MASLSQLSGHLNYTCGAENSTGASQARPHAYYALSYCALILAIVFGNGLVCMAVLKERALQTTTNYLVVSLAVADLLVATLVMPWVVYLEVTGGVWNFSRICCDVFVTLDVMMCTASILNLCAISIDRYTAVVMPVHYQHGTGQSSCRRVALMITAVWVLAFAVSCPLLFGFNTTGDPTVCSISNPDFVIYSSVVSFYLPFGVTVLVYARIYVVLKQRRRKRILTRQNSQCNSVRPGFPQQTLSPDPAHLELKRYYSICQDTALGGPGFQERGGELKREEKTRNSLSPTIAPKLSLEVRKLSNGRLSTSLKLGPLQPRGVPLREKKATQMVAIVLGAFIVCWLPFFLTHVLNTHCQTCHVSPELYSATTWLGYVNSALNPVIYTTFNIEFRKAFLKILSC
Another experiment addresses T4, Adenosine receptor A1 (Rattus norvegicus, UniProt P25099).
T4 sequence (P25099 whole entry): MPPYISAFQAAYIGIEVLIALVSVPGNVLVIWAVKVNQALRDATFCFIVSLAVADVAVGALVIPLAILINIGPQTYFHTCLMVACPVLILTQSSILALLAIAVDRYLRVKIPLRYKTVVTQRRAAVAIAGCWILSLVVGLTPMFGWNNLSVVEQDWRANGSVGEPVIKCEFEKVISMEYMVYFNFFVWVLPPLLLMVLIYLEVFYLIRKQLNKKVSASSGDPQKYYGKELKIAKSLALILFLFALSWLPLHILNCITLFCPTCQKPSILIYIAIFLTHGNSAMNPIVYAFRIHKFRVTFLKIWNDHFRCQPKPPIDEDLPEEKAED
Kind of experiment: Binding affinity against rat Adenosine A1 receptor.

The next experiment deals with D(2) dopamine receptor (Homo sapiens, UniProt P14416). Kind of experiment: Binding affinity against human Dopamine receptor D2 expressed in CHO cells using [125I]iodosulpiride. It counts as cell-based.
Chain of D(2) dopamine receptor (P14416 whole entry): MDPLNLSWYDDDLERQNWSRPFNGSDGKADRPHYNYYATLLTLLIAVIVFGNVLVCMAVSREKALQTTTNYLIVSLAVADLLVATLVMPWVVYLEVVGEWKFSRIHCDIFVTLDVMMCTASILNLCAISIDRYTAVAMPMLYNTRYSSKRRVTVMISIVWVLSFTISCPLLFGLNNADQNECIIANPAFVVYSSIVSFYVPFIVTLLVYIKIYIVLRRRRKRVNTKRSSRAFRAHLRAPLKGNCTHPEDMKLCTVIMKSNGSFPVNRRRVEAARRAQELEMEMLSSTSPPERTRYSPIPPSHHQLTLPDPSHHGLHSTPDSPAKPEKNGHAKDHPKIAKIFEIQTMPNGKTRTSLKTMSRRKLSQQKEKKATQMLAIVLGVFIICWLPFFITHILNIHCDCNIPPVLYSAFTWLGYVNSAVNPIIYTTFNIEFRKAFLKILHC
The target in experiment [9] is 5-hydroxytryptamine receptor 4 (Rattus norvegicus, UniProt Q62758). Kind of experiment: Binding affinity against rat 5-hydroxytryptamine 4 receptor.
Chain of 5-hydroxytryptamine receptor 4 (Q62758 whole entry): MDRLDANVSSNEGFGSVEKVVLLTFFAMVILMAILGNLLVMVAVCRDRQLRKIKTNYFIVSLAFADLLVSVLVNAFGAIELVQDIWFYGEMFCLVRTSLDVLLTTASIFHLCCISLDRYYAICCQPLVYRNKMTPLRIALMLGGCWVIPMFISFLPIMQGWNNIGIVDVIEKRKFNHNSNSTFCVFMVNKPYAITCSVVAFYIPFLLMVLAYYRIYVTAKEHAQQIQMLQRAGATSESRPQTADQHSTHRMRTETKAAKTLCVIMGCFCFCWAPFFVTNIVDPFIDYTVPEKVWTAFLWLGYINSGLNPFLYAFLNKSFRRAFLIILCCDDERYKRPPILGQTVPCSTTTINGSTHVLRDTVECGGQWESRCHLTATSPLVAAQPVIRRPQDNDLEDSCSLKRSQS
Experiment [10] has as its target T5, Adrenergic receptor alpha-1 (Rattus norvegicus, UniProt P15823+P23944+P43140).
T5 sequence (P15823 whole entry): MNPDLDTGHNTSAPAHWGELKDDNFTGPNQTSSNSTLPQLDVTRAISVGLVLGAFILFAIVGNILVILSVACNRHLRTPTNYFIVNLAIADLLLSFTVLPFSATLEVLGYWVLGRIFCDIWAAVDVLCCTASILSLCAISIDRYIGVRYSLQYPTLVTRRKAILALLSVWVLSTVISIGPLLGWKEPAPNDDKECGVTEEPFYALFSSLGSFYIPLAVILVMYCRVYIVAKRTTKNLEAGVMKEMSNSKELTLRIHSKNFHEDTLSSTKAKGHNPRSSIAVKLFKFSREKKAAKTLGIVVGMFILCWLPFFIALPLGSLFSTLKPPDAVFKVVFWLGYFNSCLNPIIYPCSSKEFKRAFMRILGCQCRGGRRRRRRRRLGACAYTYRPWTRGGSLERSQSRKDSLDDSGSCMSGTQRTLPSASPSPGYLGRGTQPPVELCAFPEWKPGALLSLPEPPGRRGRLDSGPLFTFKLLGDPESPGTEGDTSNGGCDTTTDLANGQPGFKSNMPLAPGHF
T5 sequence (P23944 whole entry): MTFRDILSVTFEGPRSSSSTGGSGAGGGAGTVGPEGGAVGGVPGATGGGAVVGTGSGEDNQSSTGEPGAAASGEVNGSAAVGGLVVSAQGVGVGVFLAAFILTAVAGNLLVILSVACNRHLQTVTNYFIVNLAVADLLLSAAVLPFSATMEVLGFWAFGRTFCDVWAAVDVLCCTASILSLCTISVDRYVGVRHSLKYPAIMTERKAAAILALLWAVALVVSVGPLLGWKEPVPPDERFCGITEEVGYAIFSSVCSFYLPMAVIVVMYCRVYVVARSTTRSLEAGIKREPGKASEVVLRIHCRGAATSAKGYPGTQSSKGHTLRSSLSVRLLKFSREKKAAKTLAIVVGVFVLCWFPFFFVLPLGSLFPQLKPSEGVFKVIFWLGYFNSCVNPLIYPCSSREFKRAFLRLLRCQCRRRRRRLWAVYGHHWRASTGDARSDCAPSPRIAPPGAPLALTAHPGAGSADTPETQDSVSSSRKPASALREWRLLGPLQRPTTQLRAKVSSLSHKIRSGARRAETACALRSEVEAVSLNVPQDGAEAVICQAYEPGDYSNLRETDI
T5 sequence (P43140 whole entry): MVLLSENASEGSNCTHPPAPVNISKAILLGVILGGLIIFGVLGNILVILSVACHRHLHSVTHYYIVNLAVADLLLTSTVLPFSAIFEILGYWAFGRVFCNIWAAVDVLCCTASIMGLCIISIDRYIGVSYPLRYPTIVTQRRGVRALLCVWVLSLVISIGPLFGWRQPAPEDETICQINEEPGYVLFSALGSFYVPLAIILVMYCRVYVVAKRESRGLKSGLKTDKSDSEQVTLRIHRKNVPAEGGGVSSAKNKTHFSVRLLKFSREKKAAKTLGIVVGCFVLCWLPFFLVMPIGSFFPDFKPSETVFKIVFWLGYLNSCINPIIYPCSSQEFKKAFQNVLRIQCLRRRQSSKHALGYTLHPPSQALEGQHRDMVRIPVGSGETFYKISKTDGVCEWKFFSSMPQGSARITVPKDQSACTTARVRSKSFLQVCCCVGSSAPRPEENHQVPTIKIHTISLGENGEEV
Kind of experiment: Binding affinity against rat Alpha-1 adrenergic receptor. The format is protein assay.

Chain of 5-hydroxytryptamine receptor 2A (P28223 whole entry): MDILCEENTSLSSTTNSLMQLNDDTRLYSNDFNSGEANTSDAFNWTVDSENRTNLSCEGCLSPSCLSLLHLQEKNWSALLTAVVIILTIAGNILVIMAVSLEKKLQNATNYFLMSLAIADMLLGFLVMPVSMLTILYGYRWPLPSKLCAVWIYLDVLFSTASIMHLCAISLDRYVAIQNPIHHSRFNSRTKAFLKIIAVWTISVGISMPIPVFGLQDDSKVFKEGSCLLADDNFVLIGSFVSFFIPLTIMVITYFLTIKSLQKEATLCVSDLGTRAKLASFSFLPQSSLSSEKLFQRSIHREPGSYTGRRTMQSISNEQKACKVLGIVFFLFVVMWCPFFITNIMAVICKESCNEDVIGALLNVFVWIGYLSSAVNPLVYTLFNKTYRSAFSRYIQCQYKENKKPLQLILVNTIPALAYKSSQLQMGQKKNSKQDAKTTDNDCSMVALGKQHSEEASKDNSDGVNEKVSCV
Chain of 5-hydroxytryptamine receptor 1D (Q60484 whole entry): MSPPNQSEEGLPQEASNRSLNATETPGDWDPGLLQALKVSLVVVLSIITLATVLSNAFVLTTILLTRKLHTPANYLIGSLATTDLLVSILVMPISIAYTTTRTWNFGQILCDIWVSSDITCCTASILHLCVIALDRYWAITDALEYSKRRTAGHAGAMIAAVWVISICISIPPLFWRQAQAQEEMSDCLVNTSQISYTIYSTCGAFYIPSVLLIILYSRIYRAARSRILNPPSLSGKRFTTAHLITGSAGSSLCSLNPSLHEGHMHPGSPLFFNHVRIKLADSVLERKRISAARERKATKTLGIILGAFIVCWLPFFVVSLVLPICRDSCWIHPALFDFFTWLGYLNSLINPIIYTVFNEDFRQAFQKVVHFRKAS
Chain of 5-hydroxytryptamine receptor 1E (P28566 whole entry): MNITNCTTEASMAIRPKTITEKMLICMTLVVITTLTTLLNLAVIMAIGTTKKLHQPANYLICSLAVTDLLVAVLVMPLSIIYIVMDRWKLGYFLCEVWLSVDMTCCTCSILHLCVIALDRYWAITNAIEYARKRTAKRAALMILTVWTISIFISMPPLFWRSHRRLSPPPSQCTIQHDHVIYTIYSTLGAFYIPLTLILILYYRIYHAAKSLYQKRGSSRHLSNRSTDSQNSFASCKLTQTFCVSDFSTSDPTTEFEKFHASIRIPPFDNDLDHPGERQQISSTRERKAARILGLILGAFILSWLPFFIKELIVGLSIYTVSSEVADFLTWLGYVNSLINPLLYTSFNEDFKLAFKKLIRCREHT

One may read the Ki as a measure of affinity in units of concentration, obtained from inhibition or displacement. As for `Cn1ccc2c3c(ccc21)N(C(=O)Nc1cccnc1)CC3`, the Kb in experiment [1] is 17.8 nM. For the same molecule, the results for the inhibition constant Ki in [2] and in experiment [3] were 2880 nM and 66.1 nM, respectively.
On to `Cl.Cn1ccc2cc(NC(=O)Nc3cccnc3)ccc21`, for which the ED50 in the experiment with Rattus norvegicus was 19.2 mg/kg. Also, in experiment [1], the Kb is 39.8 nM. For the same molecule, the affinity in [4], expressed as Ki, was 138 nM.
For the molecule `Cn1ccc2cc3c(cc21)CCN3C(=O)Nc1cccnc1`, the inhibition constant Ki was more than 10000 nM at Histamine H1 receptor; more than 10000 nM in experiment [5]; more than 5010 nM in experiment [6]; more than 10000 nM in [7]; more than 1000 nM in experiment [8]; more than 10000 nM on D(3) dopamine receptor. The Ki at Adenosine receptor A1 is more than 50100 nM; at D(2) dopamine receptor, more than 10000 nM; in [9], 5010 nM; in experiment [2], 1620 nM. Further, the ED50 in the experiment on Rattus norvegicus was determined as 5.5 mg/kg. In experiment [1], the Kb was 3.31 nM. For the same molecule, the Log Ki in experiment [10] is more than -5.
Regarding `Cn1ccc2cc3c(cc21)CCCN3C(=O)Nc1cccnc1`, in experiment [1], the Kb is 53.7 nM. Besides, the Ki in experiment [2] was more than 6310 nM; in [3], 4070 nM.
In the case of `Cn1ccc2c3c(ccc21)N(C(=O)Nc1cccnc1)CCC3`, in experiment [1], the Kb is 60.3 nM. Further, the inhibition constant Ki in [2] and in experiment [3] was more than 6310 nM in each case.
